Columns and labels:
Mus musculus = assay: Dose normalized AUC (0 to 6 hrs) in po dosed mouse; assay type: ADME, organism-based; parameters: time < 6 hr, route oral; conditions: in vivo
Outline: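 Oral dosing in mice; dose-normalized AUC in ng h/mL/(mg/kg) calculated over 0–6 h.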

[1] = biological target: T1, Insulin-like growth factor 1 receptor (Homo sapiens, UniProt P08069); assay: Inhibition of GST-tagged IGF1R (957-1367) expressed in baculovirus by time-resolved fluorescence assay
[2] = biological target: T1, Insulin-like growth factor 1 receptor; assay: Inhibition of human IGF1R autophosphorylation in transfected mouse NIH3T3 cells; assay type: cell-based
Insulin receptor = Insulin receptor (Homo sapiens, UniProt P06213); assay: Inhibition of GST-tagged insulin receptor expressed in baculovirus by time-resolved fluorescence assay
Outline: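 GST-tagged IR intracellular domain (aa 979–1382), baculovirus-expressed, activated at 2.7 µM with 2 mM ATP in 50 mM Hepes pH 7.5, 10 mM MgCl2, BSA. Phosphopeptide by TRF with streptavidin-allophycocyanin and Eu-anti-phosphotyrosine. n ≥ 2.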

[3] = biological target: Epidermal growth factor receptor (Homo sapiens, UniProt P00533); assay: Inhibition of EGFR
Epidermal growth factor receptor, sequence (P00533 whole entry): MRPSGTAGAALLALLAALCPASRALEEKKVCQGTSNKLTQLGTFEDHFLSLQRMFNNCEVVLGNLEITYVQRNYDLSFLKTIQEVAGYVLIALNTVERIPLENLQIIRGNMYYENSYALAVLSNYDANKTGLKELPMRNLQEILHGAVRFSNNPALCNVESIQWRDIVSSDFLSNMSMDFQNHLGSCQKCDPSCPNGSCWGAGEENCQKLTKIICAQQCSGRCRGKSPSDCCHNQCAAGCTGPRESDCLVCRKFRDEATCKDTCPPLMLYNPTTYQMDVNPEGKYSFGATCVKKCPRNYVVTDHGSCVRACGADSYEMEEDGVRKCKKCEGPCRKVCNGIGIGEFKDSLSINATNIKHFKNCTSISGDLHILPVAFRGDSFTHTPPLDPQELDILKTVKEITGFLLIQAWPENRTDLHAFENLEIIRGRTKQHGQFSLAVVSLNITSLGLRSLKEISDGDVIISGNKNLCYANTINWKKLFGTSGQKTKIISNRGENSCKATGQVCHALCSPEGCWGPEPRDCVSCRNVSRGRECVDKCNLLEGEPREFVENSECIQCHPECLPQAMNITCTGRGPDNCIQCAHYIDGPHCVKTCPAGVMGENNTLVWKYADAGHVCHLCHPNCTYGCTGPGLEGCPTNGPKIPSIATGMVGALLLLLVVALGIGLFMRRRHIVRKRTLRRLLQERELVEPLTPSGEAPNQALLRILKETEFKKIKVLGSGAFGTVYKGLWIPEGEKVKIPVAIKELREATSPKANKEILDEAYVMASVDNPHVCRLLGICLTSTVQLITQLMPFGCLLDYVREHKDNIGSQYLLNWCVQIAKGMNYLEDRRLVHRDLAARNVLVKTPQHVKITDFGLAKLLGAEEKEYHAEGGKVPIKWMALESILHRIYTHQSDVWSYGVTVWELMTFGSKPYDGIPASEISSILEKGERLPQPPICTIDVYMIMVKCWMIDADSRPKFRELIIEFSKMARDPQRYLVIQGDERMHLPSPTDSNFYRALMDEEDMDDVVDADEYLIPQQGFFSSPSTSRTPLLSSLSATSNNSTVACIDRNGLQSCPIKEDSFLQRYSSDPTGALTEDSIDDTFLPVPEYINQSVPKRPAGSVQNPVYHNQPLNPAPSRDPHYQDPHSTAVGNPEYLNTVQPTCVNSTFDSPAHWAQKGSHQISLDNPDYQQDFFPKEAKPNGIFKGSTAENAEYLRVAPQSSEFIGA

[4] = biological target: Receptor tyrosine-protein kinase erbB-4 (Homo sapiens, UniProt Q15303); assay: Inhibition of ErbB4
Receptor tyrosine-protein kinase erbB-4, sequence (Q15303 whole entry): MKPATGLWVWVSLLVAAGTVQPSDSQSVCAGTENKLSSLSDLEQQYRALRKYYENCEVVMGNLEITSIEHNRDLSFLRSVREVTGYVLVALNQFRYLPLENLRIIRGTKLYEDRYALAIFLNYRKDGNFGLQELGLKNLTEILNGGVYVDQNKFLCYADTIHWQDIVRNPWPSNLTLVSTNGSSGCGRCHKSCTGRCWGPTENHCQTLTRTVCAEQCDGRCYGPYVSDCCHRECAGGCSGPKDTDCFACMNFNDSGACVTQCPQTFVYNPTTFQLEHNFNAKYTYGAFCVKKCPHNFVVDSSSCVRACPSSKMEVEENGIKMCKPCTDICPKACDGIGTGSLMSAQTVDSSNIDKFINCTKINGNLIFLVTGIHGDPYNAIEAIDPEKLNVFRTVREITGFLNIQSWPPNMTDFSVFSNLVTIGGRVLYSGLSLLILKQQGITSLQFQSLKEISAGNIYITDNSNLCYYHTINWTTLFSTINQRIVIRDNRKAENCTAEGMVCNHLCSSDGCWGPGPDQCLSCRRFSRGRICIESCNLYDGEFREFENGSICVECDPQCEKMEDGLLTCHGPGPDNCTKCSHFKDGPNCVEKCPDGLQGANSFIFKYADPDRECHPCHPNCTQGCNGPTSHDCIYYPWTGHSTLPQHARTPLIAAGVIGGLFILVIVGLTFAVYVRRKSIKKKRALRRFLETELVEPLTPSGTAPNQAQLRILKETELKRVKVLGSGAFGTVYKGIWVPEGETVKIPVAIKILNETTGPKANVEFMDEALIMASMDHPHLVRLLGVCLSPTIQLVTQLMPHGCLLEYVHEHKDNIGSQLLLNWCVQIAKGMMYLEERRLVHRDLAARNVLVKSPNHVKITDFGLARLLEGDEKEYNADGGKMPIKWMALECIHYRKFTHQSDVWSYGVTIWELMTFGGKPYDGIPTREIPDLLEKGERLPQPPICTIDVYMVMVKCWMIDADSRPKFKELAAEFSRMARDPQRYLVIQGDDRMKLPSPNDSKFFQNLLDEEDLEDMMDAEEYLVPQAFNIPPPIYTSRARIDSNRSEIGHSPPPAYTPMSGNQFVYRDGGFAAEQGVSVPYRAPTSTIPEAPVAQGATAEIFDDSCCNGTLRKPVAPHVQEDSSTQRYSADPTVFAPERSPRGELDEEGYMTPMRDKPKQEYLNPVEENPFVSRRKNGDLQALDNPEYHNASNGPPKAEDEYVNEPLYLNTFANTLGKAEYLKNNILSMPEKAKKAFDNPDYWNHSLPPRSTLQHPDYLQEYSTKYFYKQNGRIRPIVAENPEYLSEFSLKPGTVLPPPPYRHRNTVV

[5] = biological target: Receptor tyrosine-protein kinase erbB-2 (Homo sapiens, UniProt P04626); assay: Inhibition of ErbB2
[6] = biological target: Serine/threonine-protein kinase B-raf (Homo sapiens, UniProt P15056, V600E); assay: Inhibition of B-raf V600E mutant
Aurora kinase B = Aurora kinase B (Homo sapiens, UniProt Q96GD4); assay: Inhibition of Aurora B
Aurora kinase B, sequence (Q96GD4 whole entry): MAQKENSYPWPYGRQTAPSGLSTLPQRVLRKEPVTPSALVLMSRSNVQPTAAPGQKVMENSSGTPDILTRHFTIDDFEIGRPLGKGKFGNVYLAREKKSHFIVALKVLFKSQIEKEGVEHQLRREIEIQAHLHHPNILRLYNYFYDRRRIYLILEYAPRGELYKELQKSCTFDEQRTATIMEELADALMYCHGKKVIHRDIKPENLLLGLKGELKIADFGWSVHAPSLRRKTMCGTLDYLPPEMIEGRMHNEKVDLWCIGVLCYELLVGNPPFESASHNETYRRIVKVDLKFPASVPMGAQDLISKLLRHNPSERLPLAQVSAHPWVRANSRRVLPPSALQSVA

[7] = biological target: Mitogen-activated protein kinase 14 (Homo sapiens, UniProt Q16539); assay: Inhibition of p38alpha
Mitogen-activated protein kinase 14, sequence (Q16539 whole entry): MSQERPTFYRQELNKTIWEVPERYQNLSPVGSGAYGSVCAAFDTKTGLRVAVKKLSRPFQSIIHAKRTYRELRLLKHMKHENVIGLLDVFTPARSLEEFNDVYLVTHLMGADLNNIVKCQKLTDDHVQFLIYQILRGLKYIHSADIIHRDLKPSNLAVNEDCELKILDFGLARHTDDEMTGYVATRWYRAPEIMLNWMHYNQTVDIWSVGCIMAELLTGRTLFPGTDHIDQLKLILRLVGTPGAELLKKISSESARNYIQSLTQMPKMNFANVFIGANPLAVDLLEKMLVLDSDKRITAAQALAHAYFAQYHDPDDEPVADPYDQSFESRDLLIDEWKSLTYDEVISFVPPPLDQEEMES

Aurora kinase A = biological target: T2, Aurora kinase A (Homo sapiens, UniProt O14965); assay: Inhibition of Aurora A
T2 sequence (O14965 whole entry): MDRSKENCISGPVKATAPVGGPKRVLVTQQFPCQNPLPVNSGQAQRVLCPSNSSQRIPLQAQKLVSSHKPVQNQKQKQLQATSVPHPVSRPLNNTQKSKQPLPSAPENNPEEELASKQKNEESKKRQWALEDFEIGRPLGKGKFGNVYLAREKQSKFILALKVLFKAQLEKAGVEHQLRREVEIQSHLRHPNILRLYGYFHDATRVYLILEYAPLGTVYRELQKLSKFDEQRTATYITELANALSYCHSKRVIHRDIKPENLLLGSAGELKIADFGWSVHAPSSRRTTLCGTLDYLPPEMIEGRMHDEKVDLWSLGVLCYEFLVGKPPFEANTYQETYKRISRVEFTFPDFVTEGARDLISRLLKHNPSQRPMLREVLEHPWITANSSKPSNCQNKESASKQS

[8] = biological target: Tyrosine-protein kinase Lck (Homo sapiens, UniProt P06239); assay: Inhibition of LCK
Tyrosine-protein kinase Lck, sequence (P06239 whole entry): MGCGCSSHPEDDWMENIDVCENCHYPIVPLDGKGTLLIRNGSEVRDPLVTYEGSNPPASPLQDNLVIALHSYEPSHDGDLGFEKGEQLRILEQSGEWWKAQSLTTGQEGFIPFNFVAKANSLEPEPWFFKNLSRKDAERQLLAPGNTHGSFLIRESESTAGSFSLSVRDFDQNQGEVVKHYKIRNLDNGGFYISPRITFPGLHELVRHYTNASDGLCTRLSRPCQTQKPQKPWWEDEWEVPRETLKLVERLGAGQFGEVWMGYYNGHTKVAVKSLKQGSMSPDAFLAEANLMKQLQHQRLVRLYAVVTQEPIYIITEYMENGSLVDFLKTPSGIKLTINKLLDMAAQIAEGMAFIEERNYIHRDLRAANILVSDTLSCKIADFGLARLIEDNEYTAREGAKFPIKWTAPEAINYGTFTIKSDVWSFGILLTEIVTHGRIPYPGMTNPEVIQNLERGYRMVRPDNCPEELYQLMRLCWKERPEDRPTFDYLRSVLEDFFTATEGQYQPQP

T1 sequence (P08069 31-736 limits assumed): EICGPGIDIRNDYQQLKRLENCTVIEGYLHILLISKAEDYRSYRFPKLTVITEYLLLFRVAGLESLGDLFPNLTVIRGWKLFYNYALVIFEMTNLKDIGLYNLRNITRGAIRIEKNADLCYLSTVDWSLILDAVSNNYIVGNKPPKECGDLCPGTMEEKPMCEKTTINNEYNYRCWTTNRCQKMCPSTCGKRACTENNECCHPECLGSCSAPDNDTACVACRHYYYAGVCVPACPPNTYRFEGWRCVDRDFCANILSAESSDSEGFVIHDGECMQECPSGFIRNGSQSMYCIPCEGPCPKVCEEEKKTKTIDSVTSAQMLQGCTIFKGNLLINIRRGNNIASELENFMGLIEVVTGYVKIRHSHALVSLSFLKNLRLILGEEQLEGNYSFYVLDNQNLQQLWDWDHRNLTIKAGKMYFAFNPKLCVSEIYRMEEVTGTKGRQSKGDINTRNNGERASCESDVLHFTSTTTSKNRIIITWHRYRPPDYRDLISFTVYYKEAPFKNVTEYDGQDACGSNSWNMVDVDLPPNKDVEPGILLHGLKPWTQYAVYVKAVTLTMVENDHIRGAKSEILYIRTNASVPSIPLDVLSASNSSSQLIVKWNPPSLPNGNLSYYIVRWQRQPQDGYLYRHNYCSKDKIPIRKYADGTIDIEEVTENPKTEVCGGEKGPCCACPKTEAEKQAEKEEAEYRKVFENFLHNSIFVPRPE
T1 sequence (P08069 741-1367 limits assumed): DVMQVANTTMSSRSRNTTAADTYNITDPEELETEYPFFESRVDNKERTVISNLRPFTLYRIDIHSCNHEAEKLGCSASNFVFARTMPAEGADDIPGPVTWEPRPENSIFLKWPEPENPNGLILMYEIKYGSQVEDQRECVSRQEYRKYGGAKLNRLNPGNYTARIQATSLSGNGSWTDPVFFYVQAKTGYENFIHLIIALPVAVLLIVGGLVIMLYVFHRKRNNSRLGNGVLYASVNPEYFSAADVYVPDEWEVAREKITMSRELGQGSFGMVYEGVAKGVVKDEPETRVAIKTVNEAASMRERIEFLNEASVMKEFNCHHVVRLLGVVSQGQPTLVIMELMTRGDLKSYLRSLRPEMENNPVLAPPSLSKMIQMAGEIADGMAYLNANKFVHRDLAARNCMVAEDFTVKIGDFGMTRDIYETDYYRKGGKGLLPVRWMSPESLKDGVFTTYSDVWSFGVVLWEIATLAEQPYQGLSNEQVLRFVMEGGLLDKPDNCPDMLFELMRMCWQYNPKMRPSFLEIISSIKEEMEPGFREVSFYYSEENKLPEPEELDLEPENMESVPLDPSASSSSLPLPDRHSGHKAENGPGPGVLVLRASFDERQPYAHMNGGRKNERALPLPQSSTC

| SMILES | AUC (Mus musculus) [ng·h/mL] | IC50 [1] [nM] | IC50 [2] [nM] | also measured |
| --- | --- | --- | --- | --- |
| COc1cc(N2CCC(N3CCN(C(C)=O)CC3)CC2)ccc1Nc1nccc(-c2c(-c3cccc(C(=O)Nc4c(F)cccc4F)c3)nc3ccccn23)n1 | 216 | 3 | 65 |  |
| CN(C)CCOc1cccc(Nc2nccc(-c3c(-c4cccc(C(=O)Nc5c(F)cccc5F)c4)nc4ccccn34)n2)c1 |  | 1 | 177 |  |
| CCc1cc(Nc2nccc(-c3c(-c4cccc(C(=O)Nc5c(F)cccc5F)c4)nc4ccccn34)n2)c(OC)cc1N1CCC(N2CCN(S(C)(=O)=O)CC2)CC1 |  | 7 |  | IC50 (Insulin receptor): 7 nM; IC50 [3]: 22 nM; IC50 [4]: 140 nM; IC50 [5]: 54 nM; IC50 [6]: 320 nM; IC50 (Aurora kinase B): 1300 nM; IC50 [7]: 1800 nM; IC50 (Aurora kinase A): > 9500 nM; IC50 [8]: 710 nM |
| COc1cc(N2CCC(N3CCN(C)CC3)CC2)ccc1Nc1nccc(-c2c(-c3cccc(C(=O)Nc4c(F)cccc4F)c3)nc3ccccn23)n1 | 203 | 2 | 28 |  |
| O=C(Nc1c(F)cccc1F)c1cccc(-c2nc3ccccn3c2-c2ccnc(Nc3ccc(N4CCC(N5CCCCC5)CC4)cc3)n2)c1 |  | 2 | 87 |  |
| COc1cc(N2CCC(N3C[C@@H](C)O[C@@H](C)C3)CC2)ccc1Nc1nccc(-c2c(-c3cccc(C(=O)Nc4c(F)cccc4F)c3)nc3ccccn23)n1 | 549 | 4 | 68 |  |
